Structures are written as SMILES. Among all 330,000 compounds or so, about 2,000 (0.61%) were called active.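 The calls were made as follows: active = inhibition above that plate's mean sample inhibition plus 3 SD (cut at about 26% in these data); inactive = the rest.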 Many of the other results were omitted from the sample, so actives are more common in it than they were.

This note sets out measurements from PubChem BioAssay AID463079 (The Scripps Research Institute Molecular Screening Center, 2010).

The assay is described as follows: ATP-evoked calcium signal inhibitors, parental CHO, primary screen, counter-screen for OX1R antagonist project, cell-based, fluorescence, Fluo-8 calcium dye (AID 463079).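 Also: 0% = ATP-challenged DMSO wells and 100% = DMSO wells without ATP.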 The note with it: parental CHO-K1, ATP-induced calcium, Fluo-8 fluorescence; at 5.6 µM; stronger effect = higher value. In outline:
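Material: Parental CHO cells | Reagent: ATP | Compound dosing: Single nominal dose of 5.6 µM per compound | Detection: Intracellular calcium via Fluo-8 no-wash fluorescent dye | Read-out: % inhibition of ATP-induced calcium mobilization | Benchmarks: Low control ATP plus DMSO, high control DMSO only | Replicates: Singlicate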
For orientation: Counterscreens check selectivity or assay interference.
The inhibition is the drop in the measured response relative to a control, in per cent. Consider `Cc1ccc(NC(=O)CSc2cccc3cccnc23)c(C)c1`, for which the inhibition is 0.17% (inactive).

`CCc1cccc(NC(=S)N(CCN(C)C)C2CCN(C(C)C)CC2)c1`: the inhibition was 1.41% (inactive). As to `CCSc1nsc(NC(=O)Nc2cccc(C(C)=O)c2)n1`, the inhibition was 66.5% (active). Consider `CN(C)/C=C(/C(=O)c1ccc(Cl)c(Cl)c1)c1nnnn1-c1ccccc1`, for which the inhibition is 4.24% (inactive). As for `CC(=O)NC(CC(=O)O)c1ccc(F)cc1` (stereo not drawn), the inhibition is 14.5% (inactive).

Consider `CC(=O)Nc1ccc(S(=O)(=O)Oc2ccc(/C=N/N=C3/NC(=O)C(CC(=O)O)S3)cc2)cc1` (stereo not drawn), for which the inhibition is -3.01% (inactive). For `Cc1ccc(S(=O)(=O)N2[C@@H](c3cccc(Cl)c3)C(C(=O)O)=CC[C@H]2c2ccc(Cl)c(Cl)c2)cc1` the value was 36.9% (active); for `Cc1cc(C)cc(OCC(=O)NC(C)c2ccccc2)c1` (stereo not drawn), -19.1% (inactive); for `O=C(c1ccc(Br)o1)N1CCN(CCOc2ccccc2)CC1`, -7.03% (inactive). The same measure for `Cc1ccc(-c2nnn(CC(=O)N(CCO)C(C(=O)NC(C)(C)C)c3ccncc3)n2)cc1` (stereo not drawn): -17.6% (inactive); for `CS(=O)(=O)N(CC(=O)Nc1ccc(Cl)c(Cl)c1)C1CCCCC1`: -5.86% (inactive); for `CC[C@]12c3[nH]c4ccc(OC)cc4c3CCN1C(=O)C(CC(=O)NCc1ccco1)C[C@@H]2C(=O)N1CCN(C(=O)C2CC2)CC1` (stereo partly drawn): -3.18% (inactive).

With `O=C(NCCC(=O)N1O[C@@H]2C=C[C@H]1C2)OCC1c2ccccc2-c2ccccc21`, the inhibition is -10.5% (inactive). On to `O=C(COC(=O)c1ncc(Cl)c(Cl)c1Cl)NCc1cccs1`, for which the inhibition was -15.5% (inactive).

Turning to `COc1ccc(S(=O)(=O)N2CCN(c3ncnc4c(-c5ccccc5)nsc34)CC2)cc1`, the inhibition is -9.64% (inactive). `Nc1ncnc2c1ncn2[C@@H]1O[C@H](CNS(=O)(=O)c2ccc(-c3ccno3)s2)[C@@H](O)[C@H]1O`: the inhibition is -2.72% (inactive).

Take `CC(=O)c1c(C)[nH]c(C(=O)OCC(=O)Nc2sc3c(c2C#N)CCCC3)c1C`: the inhibition is 33.6% (active).

As to `CCc1ccccc1N1C(=O)C2C3CC(=O)C(c4ccccc43)C2C1=O` (stereo not drawn), the inhibition is 29.8% (active). The same measure for `COc1cc(OC)c(-n2c(C)cc(C=O)c2C)cc1Cl`: -12.5% (inactive); for `Cc1ccc(OCC(=O)Nc2ccccc2C(=O)NC2CC2)cc1`: -12.7% (inactive). For `COc1ccc(S(=O)(=O)NCCCc2ccccc2)cc1` the value was 9.88% (inactive); for `CCCCCCCNC(=O)C1(CC2CC(c3cccc(Br)c3)=NO2)CCN(C(=O)c2cc(OCC)c(OCC)c(OCC)c2)CC1` (stereo not drawn), -43.7% (inactive).

Regarding `COc1ccc(OC)c(C(C)NC(=S)Nc2ccc(S(=O)(=O)Nc3ncccn3)cc2)c1` (stereo not drawn), the inhibition was 3.7% (inactive). In the case of `CCCOc1ccc(Cc2c(O)nc(N)[nH]c2=O)cc1C`, the inhibition was -2.86% (inactive).

`CCOC(=O)c1sc(NC(=O)CSc2nc(C)cc(C(F)(F)F)n2)c(C#N)c1C`: the inhibition is 4.56% (inactive). `CC1(C)C2CCC1(C)C(OC(=O)CCn1ccnc1)C2` (stereo not drawn): the inhibition was -13.9% (inactive). With `COc1cc(C(=O)NCc2nnc(SCC(=O)c3ccc(Cl)cc3)o2)cc(OC)c1OC`, the inhibition is -35.5% (inactive).

Turning to `COc1ccc(CC(NC(C)=O)C(=O)NC2CCN(C(=O)Nc3ccc(C#N)cc3)CC2)cc1OC` (stereo not drawn), the inhibition is -6.58% (inactive).

For the compound `CCCCn1c(SCC(=O)N2CCCC2=O)nc2cc(S(N)(=O)=O)ccc21`, the inhibition was -0.51% (inactive). Turning to `COc1ccc(NS(=O)(=O)c2cc(NC(=O)C3CCCCC3)ccc2N2CCOCC2)cc1`, the inhibition was 5.3% (inactive). As to `COc1cc(OC)cc(C(=O)N[C@H](C(=O)OCC(=O)NC(C)c2ccccc2)C(C)C)c1` (stereo partly drawn), the inhibition was 41.6% (active). Take `N#Cc1ccc(Oc2ccc(C(F)(F)F)cc2NC(=O)c2ccc(F)cc2)cc1`: the inhibition is -13.8% (inactive).

For `CN(C)CCN(Cc1ccccc1)S(=O)(=O)c1csc(C(N)=O)c1`, the inhibition is -12.9% (inactive). As for `Cc1cc(C)cc(OCC(=O)Nc2ccc(S(=O)(=O)Nc3ccccn3)cc2)c1`, the inhibition is 2.04% (inactive). With `CCc1ccc2ncc(C(=O)c3ccccc3)c(N3CCOCC3)c2c1`, the inhibition is -4.24% (inactive).

As for `CC#CC[N+](C)(C)CCCCCC`, the inhibition was -6.39% (inactive). `CC(=O)Nc1ccc(N2C(=O)C3C4CC(=O)C(c5ccccc54)C3C2=O)cc1` (stereo not drawn): the inhibition was 9.03% (inactive). In the case of `CN(C)c1ccc(/C=C2\NC(=S)N(Cc3ccccc3)C2=O)cc1`, the inhibition is 70.7% (active). For the compound `Cc1ccc(S(=O)(=O)N(CC(=O)N2CCc3ccccc3C2)c2cccc(Cl)c2)cc1`, the inhibition was -23.4% (inactive). Turning to `c1ccc2c(c1)OCC(CNc1ncnc3nc[nH]c13)O2` (stereo not drawn), the inhibition was 76% (active).

`COc1ccccc1N1CCN(C(=O)CSc2ncnc3c2cnn3-c2ccc(C)c(C)c2)CC1`: the inhibition is -14.4% (inactive). In the case of `Oc1ccccc1CN1CCN(C(c2ccccc2)c2ccccc2)CC1`, the inhibition was -33.9% (inactive).

In the case of `CCn1ccnc1CN(C)C(=O)c1cc(COc2ccc(-n3cncn3)cc2)on1`, the inhibition is -9.68% (inactive).

Consider `CCn1nccc1C(=O)Nc1ccc(S(=O)(=O)NC23CC4CC(CC(C4)C2)C3)cc1`, for which the inhibition is 61% (active). The same measure for `COc1ccc(C(=O)NC2CC(C)(C)Cc3c2cnn3-c2ccccc2C)o1` (stereo not drawn): -22.6% (inactive); for `COc1cccc(C(=O)OCC(=O)c2[nH]c(C)c(C(C)=O)c2C)c1`: -11.5% (inactive); for `CN(C)CCCNC(=S)N1CCN(c2nc(-c3ccccc3)cs2)CC1`: -5.41% (inactive). The same measure for `COc1ccc(-c2nnc(SCC(=O)c3ccc4c(c3)OCCO4)o2)cc1`: -4.45% (inactive); for `CC(=O)c1ccc(NC(=S)NC(=O)CC(C)C)cc1`: 7.82% (inactive); for `O=C(NCCc1ccc(C(F)(F)F)cc1)c1ccc2c(c1)OCO2`: 40.1% (active). With `Cc1ccc(CN(Cc2cccnc2)C(=S)Nc2cccc(Cl)c2C)cc1`, the inhibition is -2.11% (inactive). In the case of `CCCN1C(=O)C(NS(=O)(=O)c2ccc(N)cc2)(C(F)(F)F)C(C(=O)OC)=C1C` (stereo not drawn), the inhibition is -9.93% (inactive). As for `CN(c1ccccc1)c1ccc(/C=c2\s/c(=C(/C#N)C(=O)C(C)(C)C)n(Cc3ccco3)c2=O)cc1`, the inhibition was 47.5% (active). On to `O=C1OCCN1C(=O)[C@H]1[C@H](c2ccccc2)C(c2ccc(F)cc2)=NN1c1ccccc1`, for which the inhibition was -16.7% (inactive). With `O=C(NCCc1c[nH]c2ccc(Cl)cc12)c1ccc([N+](=O)[O-])cc1`, the inhibition is 8.94% (inactive). Take `Cc1nc(-c2ccc(Cl)cc2)sc1C(=O)CBr`: the inhibition is 16.1% (inactive). The same measure for `CNC(=O)NC(=O)CSc1nnc(-c2ccc(F)cc2)n1CC1CCCO1` (stereo not drawn): -7.71% (inactive); for `CCOC(=O)[C@H]1[C@H]2COc3ccccc3[C@@H]2N2C(=O)CN(Cc3ccccc3)C(=O)[C@@]12C`: -31.8% (inactive); for `COc1cccc(OCc2nnc3n2N=C(c2ccccc2)C(CC(=O)O)S3)c1` (stereo not drawn): -2.16% (inactive). As for `CC1(C)CC(N2CCN(C(c3ccccc3)c3ccccc3)CC2)=CC(=[N+]2CCCCC2)C1`, the inhibition was 29.5% (active). As to `C[C@H](NC(=O)OC(C)(C)C)c1nnc(SCC(=O)Nc2ccc(Br)cc2)o1`, the inhibition was -14.8% (inactive). `CC(C)(C)c1ccc(CCC2OCC(CN3CCOCC3)O2)cc1` (stereo not drawn): the inhibition was -9.27% (inactive). With `COc1ccc(S(=O)(=O)N2CCOCC2)cc1NC(=O)COc1ccccc1`, the inhibition was -8.66% (inactive). As to `CC1(C)Oc2ccc(C(=O)N3CCOCC3)cc2N(CC(=O)Nc2ccccc2)C1=O`, the inhibition was -10.5% (inactive).

In the case of `O=C(CO/N=C/c1ccccc1O)NNC(=O)c1ccccc1Cl`, the inhibition was 2.58% (inactive). For `O=C(Nc1ccc(NC(=O)c2ccco2)c(Cl)c1)c1cccc([N+](=O)[O-])c1` the value was -6.79% (inactive); for `CCOC(=O)CSc1nnc(CNc2ccc(F)cc2)o1`, 7.59% (inactive); for `C=CCSc1nsc(NC(=O)Nc2cccc(C(C)=O)c2)n1`, 46.6% (active).

Turning to `COc1cc(F)c(C2=CC(=O)CC(C)(C)C2)cc1F`, the inhibition was -13.2% (inactive). With `CC[C@]12c3[nH]c4ccc(OC)cc4c3CCN1C(=O)C(CC(=O)NCCN1CCOCC1)C[C@@H]2C(=O)N1CCN(C(=O)C2CC2)CC1` (stereo partly drawn), the inhibition was -9.94% (inactive). Turning to `COCCCNC(=O)CN1C(=O)CSc2ccc(S(=O)(=O)N3CCOCC3)cc21`, the inhibition was -10.9% (inactive). Turning to `S=C(NCCC1=CCCCC1)Nc1ccccc1`, the inhibition is 6.17% (inactive). For `COc1ccc(CC(=O)Nc2nc(-c3ccc(F)c(F)c3)cs2)cc1OC`, the inhibition was 55.3% (active).

`Cc1ccccc1NC(=S)NC(=O)Cc1ccc(Cl)cc1`: the inhibition was 2.02% (inactive). Take `Cc1cc(Cl)c2oc(C(=O)N(C)C(C)c3ccccn3)c(C)c2c1` (stereo not drawn): the inhibition is -25.6% (inactive). For the compound `CCN(CC)S(=O)(=O)c1ccc(N(C)CCc2ccc(OC)c(OC)c2)nc1`, the inhibition is -13.7% (inactive).

In the case of `CCC(=O)Nc1ccc(-c2ccc(N3CCCCC3)nn2)cc1`, the inhibition is -16% (inactive). For the compound `Cc1cc(C(=O)NC2CCCc3c2cnn3-c2cccc(C)c2C)c(C)o1` (stereo not drawn), the inhibition is 2.39% (inactive).

`Cc1cc(C)n(CCC(=O)N2CCN(S(=O)(=O)c3ccc(C)c(C)c3)CC2)n1`: the inhibition is -19% (inactive).

In the case of `COCc1c(C(=O)OCC(=O)Nc2ccc(OC(F)F)cc2)oc2ccccc12`, the inhibition was -11.9% (inactive). For `Cc1cccc(NC(=S)NCCc2ccc(F)cc2)c1C`, the inhibition is -8.34% (inactive).

Consider `C=CCC1(CC=C)CCCN1C(=O)c1cc(COc2ccc(-n3cncn3)cc2)on1`, for which the inhibition is 66.2% (active).

Turning to `CCC(C(=O)Nc1ccc(C(C)C)cc1)c1ccccc1` (stereo not drawn), the inhibition is 54% (active). Consider `CN(C(=O)CN(CCO)CC(=O)N(C)C(C)(C)Cc1ccccc1)C(C)(C)Cc1ccccc1`, for which the inhibition was 52.8% (active). For `COc1ccc(NC(=O)CC2SC(N3CCCCC3)=NC2=O)cc1OC` (stereo not drawn), the inhibition is -5.72% (inactive).

On to `Cc1nn(C)cc1/C=C1\CCC/C(=C\c2cn(C)nc2C)C1=O`, for which the inhibition was 1.91% (inactive).

Turning to `O=C(CSc1ncn[nH]1)Nc1nc(-c2cccc([N+](=O)[O-])c2)cs1`, the inhibition is 29.9% (active).

`CCc1ccccc1NC(=O)c1ccc2c(c1)CCN2S(C)(=O)=O`: the inhibition is -12.5% (inactive).
